Measured values reported in ChEMBL document CHEMBL1629571, “High prevalence of plasmid-mediated quinolone resistance determinants qnr, aac(6')-Ib-cr, and qepA among ceftiofur-resistant Enterobacteriaceae isolates from companion and food-producing animals” (2009).
Converted amounts (≈) assume the structure as drawn.

Assays:
[1] = system: Escherichia coli; experiment: Antimicrobial activity against Escherichia coli J53 transformed with pHND3 carrying qnrB6 gene by agar dilution method; type: functional
Method in brief: (§1)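 Transconjugants came from liquid mating of qnr-positive donors into E. coli J53Azi^r. They were selected on tryptic soy agar with sodium azide (100 μg/ml) plus sulfamethoxazole (300 μg/ml) or ampicillin (100 μg/ml). MICs were determined by CLSI agar dilution, with E. coli ATCC 25922 as the quality control strain.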

[2] = system: Escherichia coli; experiment: Antimicrobial activity against Escherichia coli J53 transformed with pHND2 carrying qnrB6 and CTX-M-9G genes by agar dilution method
[3] = system: Citrobacter freundii; experiment: Antimicrobial activity against Citrobacter freundii D26 expressing qnrB6 and CTX-M-9G genes by agar dilution method; type: functional
Method in brief: (§2)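 Agar dilution MICs per CLSI guidelines, with E. coli ATCC 25922 as the quality-control strain. Isolates were ceftiofur-resistant (MIC ≥ 8 μg/ml) Enterobacteriaceae from diseased companion or food-producing animals in Guangdong, China. They were identified biochemically and with Biolog Microlog, and PMQR and β-lactamase genes were typed by PCR and sequencing.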

[4] = system: Escherichia coli; experiment: Antimicrobial activity against Escherichia coli Du19 expressing qnrB6 and CTX-M-9G genes by agar dilution method; type: functional; method in brief: as §2
[5] = system: Escherichia coli; experiment: Antimicrobial activity against Escherichia coli J53 transformed with pHNPA1 carrying qnrB6 gene by agar dilution method
[6] = system: Escherichia coli; experiment: Antimicrobial activity against Escherichia coli J53 by agar dilution method; type: functional
[7] = system: Escherichia coli; experiment: Antimicrobial activity against Escherichia coli PA11 expressing aac(6')-Ib-cr, qnrS1 and qepA genes by agar dilution method; type: functional; method in brief: as §2
[8] = system: Escherichia coli; experiment: Antimicrobial activity against Escherichia coli J53 transformed with pHND1 carrying DHA-1 gene by agar dilution method; type: functional; method in brief: as §1
[9] = system: Klebsiella pneumoniae; experiment: Antimicrobial activity against Klebsiella pneumoniae D10 expressing aac(6')-Ib-cr, qnrB4, CTX-M-1G and DHA-1 genes by agar dilution method; type: functional
[10] = system: Klebsiella pneumoniae; experiment: Antimicrobial activity against Klebsiella pneumoniae D24 expressing qnrB6 and CTX-M-9G genes by agar dilution method
[11] = system: Escherichia coli; experiment: Antimicrobial activity against Escherichia coli J53 transformed with pHNDU1 carrying qnrB6 gene by agar dilution method; type: functional; method in brief: as §1
[12] = system: Escherichia coli; experiment: Antimicrobial activity against Escherichia coli PA14 expressing aac(6')-Ib-cr and qepA genes by agar dilution method
[13] = system: Escherichia coli; experiment: Antimicrobial activity against Escherichia coli D71 expressing qepA, CTX-M-1G and CTX-M-9G genes by agar dilution method
[14] = system: Klebsiella pneumoniae; experiment: Antimicrobial activity against Klebsiella pneumoniae C7 expressing aac(6')-Ib-cr gene by agar dilution method
[15] = system: Escherichia coli; experiment: Antimicrobial activity against Escherichia coli PA11 expressing aac(6')-Ib-cr, qnrS1 and qepA genes by Etest; type: functional
[16] = system: Klebsiella pneumoniae; experiment: Antimicrobial activity against Klebsiella pneumoniae D24 expressing aac(6')-Ib-cr and CTX-M-9G genes by Etest
[17] = system: Escherichia coli; experiment: Antimicrobial activity against Escherichia coli P498 expressing qnrS1 gene by agar dilution method
[18] = system: Citrobacter freundii; experiment: Antimicrobial activity against Citrobacter freundii D26 expressing qnrB6 and CTX-M-9G genes by Etest; type: functional
[19] = system: Escherichia coli; experiment: Antimicrobial activity against Escherichia coli PA09 expressing aac(6')-Ib-cr gene by agar dilution method
[20] = system: Klebsiella pneumoniae; experiment: Antimicrobial activity against Klebsiella pneumoniae C1 expressing aac(6')-Ib-cr gene by agar dilution method
[21] = system: Escherichia coli; experiment: Antimicrobial activity against Escherichia coli Chi197 expressing aac(6')-Ib-cr and CTX-M-9G genes by agar dilution method
[22] = system: Klebsiella pneumoniae; experiment: Antimicrobial activity against Klebsiella pneumoniae D10 expressing aac(6')-Ib-cr, qnrB4, CTX-M-1G and DHA-1 genes by Etest; type: functional
[23] = system: Escherichia coli; experiment: Antimicrobial activity against Escherichia coli J53 transformed with pHNDU1 carrying qnrB6 gene by Etest; type: functional
[24] = system: Escherichia coli; experiment: Antimicrobial activity against Escherichia coli Du19 expressing qnrB6 and CTX-M-9G genes by Etest; type: functional
[25] = system: Escherichia coli; experiment: Antimicrobial activity against Escherichia coli J53 transformed with pHND2 carrying qnrB6 and CTX-M-9G genes by Etest; type: functional
[26] = system: Escherichia coli; experiment: Antimicrobial activity against Escherichia coli J53 transformed with pHND1 carrying DHA-1 gene by Etest; type: functional

Row | Compound | MIC [1] [µg/mL] | MIC [2] [µg/mL] | MIC [3] [µg/mL] | MIC [4] [µg/mL] | MIC [5] [µg/mL] | MIC [6] [µg/mL] | MIC [7] [µg/mL] | MIC [8] [µg/mL] | MIC [9] [µg/mL] | MIC [10] [µg/mL] | MIC [11] [µg/mL] | further results
1 | NCC[C@H](O)C(=O)N[C@@H]1C[C@H](N)[C@@H](O[C@H]2O[C@H](CN)[C@@H](O)[C@H](O)[C@H]2O)[C@H](O)[C@H]1O[C@H]1O[C@H](CO)[C@@H](O)[C@H](N)[C@H]1O [AMIKACIN] | 1 (≈ 1.71 µM) | 0.5 (≈ 0.854 µM) | > 128 | > 128 | 0.25 (≈ 0.427 µM) | 0.5 (≈ 0.854 µM) | > 256 | > 128 | > 128 | 2 (≈ 3.42 µM) | > 128 | –
2 | CC1(C)S[C@@H]2[C@H](NC(=O)[C@H](N)c3ccccc3)C(=O)N2[C@H]1C(=O)O [AMPICILLIN] | > 128 | > 128 | > 128 | > 128 | > 256 | – | > 256 | > 128 | > 128 | > 128 | 64 (≈ 183 µM) | –
3 | CO/N=C(\C(=O)N[C@@H]1C(=O)N2C(C(=O)O)=C(COC(C)=O)CS[C@H]12)c1csc(N)n1 [CEFOTAXIME] | 0.06 (≈ 0.132 µM) | 32 (≈ 70.3 µM) | 64 (≈ 141 µM) | 128 (≈ 281 µM) | 0.5 (≈ 1.1 µM) | 0.06 (≈ 0.132 µM) | 16 (≈ 35.1 µM) | 0.125 (≈ 0.274 µM) | 128 (≈ 281 µM) | 64 (≈ 141 µM) | 1 (≈ 2.2 µM) | –
4 | CO/N=C(\C(=O)N[C@@H]1C(=O)N2C(C(=O)[O-])=C(C[n+]3cccc4c3CCCC4)CS[C@H]12)c1csc(N)n1 [CEFQUINOME] | 0.06 (≈ 0.114 µM) | 8 (≈ 15.1 µM) | 64 (≈ 121 µM) | 32 (≈ 60.5 µM) | 0.25 (≈ 0.473 µM) | 0.06 (≈ 0.114 µM) | 64 (≈ 121 µM) | 0.06 (≈ 0.114 µM) | 64 (≈ 121 µM) | 64 (≈ 121 µM) | 0.25 (≈ 0.473 µM) | –
5 | CC(C)(O/N=C(\C(=O)N[C@@H]1C(=O)N2C(C(=O)[O-])=C(C[n+]3ccccc3)CS[C@H]12)c1csc(N)n1)C(=O)O [CEFTAZIDIME] | 0.125 (≈ 0.229 µM) | 1 (≈ 1.83 µM) | 1 (≈ 1.83 µM) | 16 (≈ 29.3 µM) | 1 (≈ 1.83 µM) | 0.125 (≈ 0.229 µM) | 32 (≈ 58.5 µM) | 0.25 (≈ 0.457 µM) | 128 (≈ 234 µM) | 2 (≈ 3.66 µM) | 0.5 (≈ 0.915 µM) | –
6 | CO/N=C(\C(=O)N[C@@H]1C(=O)N2C(C(=O)O)=C(CSC(=O)c3ccco3)CS[C@H]12)c1csc(N)n1 [CEFTIOFUR] | 0.25 (≈ 0.477 µM) | 64 (≈ 122 µM) | 128 (≈ 244 µM) | 128 (≈ 244 µM) | 0.5 (≈ 0.955 µM) | 0.25 (≈ 0.477 µM) | > 128 | 0.5 (≈ 0.955 µM) | 128 (≈ 244 µM) | > 128 | 0.25 (≈ 0.477 µM) | –
7 | O=C(N[C@H](CO)[C@H](O)c1ccc([N+](=O)[O-])cc1)C(Cl)Cl [CHLORAMPHENICOL] | 8 (≈ 24.8 µM) | > 128 | 64 (≈ 198 µM) | > 128 | – | 8 (≈ 24.8 µM) | > 256 | > 128 | > 128 | > 128 | > 128 | –
8 | O=C(O)c1cn(C2CC2)c2cc(N3CCNCC3)c(F)cc2c1=O [CIPROFLOXACIN] | – | – | 4 (≈ 12.1 µM) | 64 (≈ 193 µM) | – | – | > 128 | – | – | 2 (≈ 6.04 µM) | – | MIC [12]: > 128 µg/mL; MIC [13]: 64 µg/mL (≈ 193 µM); MIC [14]: 8 µg/mL (≈ 24.1 µM); MIC [15]: > 128 µg/mL; MIC [16]: 2 µg/mL (≈ 6.04 µM); MIC [17]: 64 µg/mL (≈ 193 µM); MIC [18]: 4 µg/mL (≈ 12.1 µM); MIC [19]: 64 µg/mL (≈ 193 µM); MIC [20]: 8 µg/mL (≈ 24.1 µM); MIC [21]: 64 µg/mL (≈ 193 µM)
9 | C[C@H]1COc2c(N3CCN(C)CC3)c(F)cc3c(=O)c(C(=O)O)cn1c23.C[C@H]1COc2c(N3CCN(C)CC3)c(F)cc3c(=O)c(C(=O)O)cn1c23.O [LEVOFLOXACIN] | – | – | – | – | – | – | – | – | – | – | – | MIC [22]: 16 µg/mL; MIC [23]: 2 µg/mL; MIC [15]: 128 µg/mL; MIC [18]: 2 µg/mL; MIC [24]: 16 µg/mL; MIC [25]: 0.25 µg/mL; MIC [26]: 0.25 µg/mL
10 | CCn1cc(C(=O)O)c(=O)c2ccc(C)nc21 [NALIDIXIC ACID] | 4 (≈ 17.2 µM) | 16 (≈ 68.9 µM) | 128 (≈ 551 µM) | > 128 | 32 (≈ 138 µM) | 4 (≈ 17.2 µM) | > 128 | 16 (≈ 68.9 µM) | > 128 | 64 (≈ 276 µM) | 64 (≈ 276 µM) | –
11 | Cc1cc(NS(=O)(=O)c2ccc(N)cc2)no1 [SULFAMETHOXAZOLE] | 4 (≈ 15.8 µM) | > 256 | > 256 | > 256 | > 256 | 16 (≈ 63.2 µM) | > 256 | > 256 | > 256 | > 256 | 128 (≈ 505 µM) | –
12 | COc1cc(Cc2cnc(N)nc2N)cc(OC)c1OC [TRIMETHOPRIM] | > 256 | > 256 | > 256 | > 256 | > 256 | 0.25 (≈ 0.861 µM) | > 256 | > 256 | > 256 | > 256 | 0.5 (≈ 1.72 µM) | –
13 | GENTAMICIN | 16 | – | > 128 | > 128 | – | 0.125 | > 256 | > 128 | > 128 | – | > 128 | –
